Experiment [1] in a line: OD615 S. cerevisiae growth inhibition, permissive medium, pilot counter-assay, permissive growth control for S. cerevisiae lifespan shortening project (AID 705). The settings on record: OD615, 24 h, at 10 µM, stronger effect = higher value. The procedure, abridged:
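System: Engineered DeaD yeast | Buffer or medium: SC raffinose/galactose permissive medium | Incubation: Cells pre-grown 4 h, then 24 h compound exposure, 30 °C humidified | Measured by: Absorbance (optical density) at 615 nm | Read-out: Reduction in yeast growth (OD615)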

Experiment [2] is described as follows: Restrictive medium S. cerevisiae growth inhibition, OD615, pilot screen of yeast lifespan reduction project, restrictive growth control (AID 706;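 active means growth inhibition above a set limit, 3 SD over mean compound inhibition, in both replicates, cut at about 43% in these data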;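 further: modified DeaD lifespan yeast strain shifted to restrictive glucose medium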). The settings on record: OD615, 48 h, at 10 µM, stronger effect = higher value. The method, boiled down: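 Material: modified S. cerevisiae; Medium: glucose-based CSMM-D restrictive medium; Compound dosing: one concentration, 10 µM final, 0.25% DMSO; Incubation: 48 h compound exposure at 30 °C; Measured by: OD615.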

Experiment [3] can be described thus: viability gain of MRP-1-high H69AR cells under doxorubicin, pilot screen, MRP-1 activator project, CellTiter-Glo, duplicate (AID 807;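 active means viability increase at or above a cutoff of the median across tested compounds plus 3 SD, cut at about 8.5% in these data, passing the limit was not always enough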;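 further: compound pretreatment 18-22 h then 72 h combined with doxorubicin; 0% = doxorubicin alone and 100% = vehicle without doxorubicin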). Conditions: H69AR viability with doxorubicin, CellTiter-Glo luminescence; at 10 µM; stronger effect = higher value.
Experiment [4] can be described thus: growth suppression of beta-catenin knockout HCT116, pilot screen, human colon tumor cells (AID 823;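 active means cell viability at or below a set limit in both duplicate runs, the limit being the all-compound median minus 4 SD, cut at about 23% in these data, passing the limit was not always enough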;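 further: 0% = wells killed by 20 µM Hyamine and 100% = untreated DMSO cell wells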). Conditions: CellTiter-Glo, 60 h, at 10 µM, stronger effect = lower value. For orientation: Cellular ATP, detected with luciferase, serves as a proxy for viable cell number.
Experiment [5] in a line: inhibitors of the yeast RAM network, pilot screen, dse1pr::URA3 reporter, 5-FOA selection (AID 869;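 active means inhibition over a set limit, the all-compound mean plus 3 SD, in both replicate runs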;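 further: 0% = DMSO wells with no growth and 100% = 10 µM 1-NA-PP1 with full growth; RAM network block rescues cells from 5-FOA so hits raise OD615 growth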). Conditions: S. cerevisiae dse1pr::URA3 5-FOA growth, OD615, 2 d; at 10 µM; stronger effect = higher value; strain carries analog-sensitive mutant Cbk1 kinase.
Experiment [6] can be described thus: RAM signaling pathway blockade in yeast – S. cerevisiae, Pdr1DBD-CYC8 efflux-inhibited sensitized strain, primary screen (AID 1298;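 active means RAM network inhibition above 8.4% in each of two replicates, 3 SD over the compound average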;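 further: 0% = DMSO untreated cells without growth and 100% = 10 µM 1-NA-PP1 full growth; higher means more yeast growth rescued from 5-FOA killing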). The settings on record: S. cerevisiae cbk1-as DSE1-URA3 strain, 5-FOA growth OD615, 2 d; at 50 µM; stronger effect = higher value.

Results on 19 molecules are retold here after PubChem BioAssay.

A number with no mark means an inactive call. Inconclusive results are not listed. Calls of active or inactive are those of the source.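 How the source made its calls, unless noted: active means growth inhibition above 25% in both replicates, a cutoff set 3 SD above the mean; inconclusive means above 25% in only one replicate; inactive means the rest.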

Broadly, the viability is a read-out of living cells in per cent, often relative to untreated cells. Usually inhibition stands for how much of the control response was suppressed. Take `Cc1cc(NC(=O)CN2CCN(c3ncccn3)CC2)no1`: the growth inhibition in experiment [1] is -7.78%; in experiment [2], -9.4%. In experiment [3], the viability increase was -1.38%. Further, the viability in experiment [4] is 98.6%. In experiment [5], the inhibition is 0.71%. Moreover, the RAM network inhibition in experiment [6] was 3.12%.
Consider `Cc1ccccc1-c1ccc(Nc2ccc(N3CCOCC3)cc2)nn1`, for which the growth inhibition in experiment [1] was -3.44%; in experiment [2], 15.8%. For the same molecule, the viability increase in experiment [3] was -5.91%. In addition, in experiment [4], the viability is 81%. Further, the inhibition in experiment [5] is 0.46%. Also, the RAM network inhibition in experiment [6] was 2.5%.
Regarding `Cc1nn(CC(=O)Nc2cccnc2N2CCOCC2)c(=O)c2ccccc12`, the growth inhibition is -23.7% in experiment [1] and 1.05% in experiment [2]. The viability increase in experiment [3] is -2.18%. In addition, the viability in experiment [4] was 95%. Further, in experiment [5], the inhibition was 1.22%. In addition, the RAM network inhibition in experiment [6] is 1.71%.
On to `N#C/C(=C1\CCCN1)c1ccc2ccccc2n1`, for which the growth inhibition in experiment [1] was 1.03%; in experiment [2], 3.25%. Further, in experiment [3], the viability increase is -4.02%. Also, in experiment [4], the viability is 94.2%. Moreover, the inhibition in experiment [5] is 2.02%. Moreover, the RAM network inhibition in experiment [6] was 3.18%.
In the case of `Cc1cc(C)n(-c2nnc(C)n2/N=C/c2ccccc2OCc2ccccc2Cl)n1`, the growth inhibition was -4.54% in experiment [1] and -6.33% in experiment [2]. The viability increase in experiment [3] was -5.89%. The viability in experiment [4] was 22.2% (active). Also, the inhibition in experiment [5] was 1.27%. Further, the RAM network inhibition in experiment [6] was -2.2%.
With `O=C(Nc1cccc(Cl)c1Cl)c1ccncc1`, the growth inhibition in experiment [1] was -9.8%; in experiment [2], -0.975%. In experiment [3], the viability increase was -0.14%. Besides, the viability in experiment [4] was 103%. Also, in experiment [5], the inhibition was 1.85%. Also, in experiment [6], the RAM network inhibition was 4.88%.
Turning to `COc1ccc(NC(=O)c2cncc(Br)c2)c(S(=O)(=O)N2CCOCC2)c1`, the growth inhibition in experiment [1] was -1.69%; in experiment [2], 7.98%. Further, the viability increase in experiment [3] is -5.06%. Moreover, the viability in experiment [4] was 98.3%. Further, the inhibition in experiment [5] was 2.21%. In experiment [6], the RAM network inhibition is 4.58%.
For `Cn1cnnc1SCc1ccc(C(=O)O)cc1`, the growth inhibition was -5.04% in experiment [1] and 7.69% in experiment [2]. Moreover, the viability increase in experiment [3] was -1.36%. In experiment [4], the viability is 98.1%. Also, the inhibition in experiment [5] is 1.06%. The RAM network inhibition in experiment [6] is 1.81%.
Take `CCC(=O)c1cc(F)c(N2CCN(S(=O)(=O)c3ccccc3)CC2)cc1C`: the growth inhibition in experiment [1] is -21.4%; in experiment [2], 0.885%. For the same molecule, in experiment [3], the viability increase is 0.77%. Moreover, the viability in experiment [4] is 59.2%. The inhibition in experiment [5] is 0.65%. In addition, the RAM network inhibition in experiment [6] is 1.67%.
Consider `COc1cc(C2=Nc3c(c(C)nn3-c3ccccc3)P(=O)(N3CCOCC3)O2)cc(OC)c1OC` (centres undefined), for which the growth inhibition in experiment [1] is 12.4%; in experiment [2], 0.78%. For the same molecule, in experiment [3], the viability increase is -2.26%. The viability in experiment [4] was 92%. In addition, the inhibition in experiment [5] is 0.485%. Also, in experiment [6], the RAM network inhibition is 2.86%.
In the case of `O=C(c1ccco1)N1CCN(C(=O)C2Cc3ccccc3CN2S(=O)(=O)c2ccc(F)cc2)CC1` (centres undefined), the growth inhibition in experiment [1] is -12.6%; in experiment [2], -9.61%. Besides, the viability increase in experiment [3] is -4.67%. In addition, the viability in experiment [4] is 97.2%. In addition, the inhibition in experiment [5] is 3.29%. Besides, the RAM network inhibition in experiment [6] is 7.28%.
As for `O=C1CC(N2CCN(Cc3ccc4c(c3)OCO4)CC2)C(=O)N1Cc1ccc(N2CCCC2=O)cc1` (centres undefined), the growth inhibition was -28.2% in experiment [1] and -0.61% in experiment [2]. The viability increase in experiment [3] was -1.61%. The viability in experiment [4] was 90.3%. In experiment [5], the inhibition is 2.29%. In addition, the RAM network inhibition in experiment [6] is 7.63%.
For `CCN(CC)C(=O)CSc1nnc(-c2ccccc2)n1N`, the growth inhibition in experiment [1] was 3.57%; in experiment [2] it was -0.035%. The viability increase in experiment [3] is -2.74%. Moreover, the viability in experiment [4] was 93.3%. In addition, the inhibition in experiment [5] is 0.76%. Moreover, the RAM network inhibition in experiment [6] is -0.62%.
With `COCC(=O)NCc1nc2ccccc2[nH]1`, the figures for the growth inhibition in experiment [1] and in experiment [2] were -12.6% and -0.605%, respectively. Besides, the viability increase in experiment [3] is -1.85%. The viability in experiment [4] is 105%. For the same molecule, the inhibition in experiment [5] was 1.76%. The RAM network inhibition in experiment [6] was 2.13%.
As to `COc1ccccc1NC1=NCC(=O)N1Cc1ccccc1`, the growth inhibition in experiment [1] is -30.4%; in experiment [2], -3.24%. In addition, the viability increase in experiment [3] is -0.5%. In addition, the viability in experiment [4] is 93.9%. Further, the inhibition in experiment [5] is 3.58%. Moreover, the RAM network inhibition in experiment [6] is 4.78%.
Take `Cc1ccc(Cl)cc1N1CCN(S(=O)(=O)c2cccc(S(=O)(=O)N3CCCC3)c2)CC1`: the growth inhibition is -4.5% in experiment [1] and 12% in experiment [2]. Further, in experiment [3], the viability increase is 0.04%. Moreover, in experiment [4], the viability was 83.5%. In addition, the inhibition in experiment [5] is 2.14%. Also, the RAM network inhibition in experiment [6] was 6.44%.
As for `CCOC(=O)CNC(=O)c1cn(C)c(=O)c2cc(OC)c(OC)cc12`, the growth inhibition was -29.2% in experiment [1] and -3.25% in experiment [2]. In addition, in experiment [3], the viability increase was -2.81%. For the same molecule, the viability in experiment [4] is 86.5%. Besides, the inhibition in experiment [5] is 0.24%. Besides, in experiment [6], the RAM network inhibition was 2.87%.
With `N#Cc1c(N)nc2c(c1-c1ccc3c(c1)OCO3)CCCCCC2`, the growth inhibition in experiment [1] was -18%; in experiment [2] it was -4.1%. For the same molecule, the viability increase in experiment [3] was -5.55%. For the same molecule, the viability in experiment [4] is 84.8%. Also, in experiment [5], the inhibition was 2.68%. The RAM network inhibition in experiment [6] is 6.96%.
Turning to `COc1ccc(Cn2c(=O)n(Cc3ccco3)c(=N)c3c4c(sc32)COC(C)(C)C4)cc1`, the growth inhibition in experiment [1] is -17.7%; in experiment [2], -5.45%. Further, the viability increase in experiment [3] is -5.35%. Also, the viability in experiment [4] is 66.2%. Besides, the inhibition in experiment [5] was 0.42%. The RAM network inhibition in experiment [6] was 2.55%.
